Reference: ChEMBL document CHEMBL4622973, “Discovery of Potent Small-Molecule SIRT6 Activators: Structure-Activity Relationship and Anti-Pancreatic Ductal Adenocarcinoma Activity” (J Med Chem, 2020)
Activity calls are given as the source filed them. The rule behind the calls is not given here.

Columns and labels:
[1] = test system: NCI-H1975; experiment: Antiproliferative activity against human NCI-H1975 cells assessed as reduction in cell viability incubated for 72 hrs by MTT assay; assay type: functional, cell-based
[2] = Cmax in Sprague-Dawley rat at 2 mg/kg, iv after 0.25 to 24 hrs by LC-MS/MS analysis; assay type: ADME, organism-based; parameters: dose 2 mg/kg, route intravenous; conditions: in vivo
Outline: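 Male Sprague-Dawley rats, 6-8 weeks old. Dosing solution of 10 (PO) or 2 (IV) mg/mL in 5% DMSO, 10% Solutol and 85% saline, pH 7. Blood taken by cardiac puncture at 0.083–24 h (PO) or 0.25–24 h (IV). Plasma levels measured by LC-MS/MS. Values are mean ± SD, n = 3.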

[3] = Tmax in Sprague-Dawley rat at 2 mg/kg, iv after 0.25 to 24 hrs by LC-MS/MS analysis; assay type: ADME, organism-based; conditions: in vivo
Outline: (§1)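 Male Sprague-Dawley rats, 6–8 weeks old, received a single dose of 10 mg/kg p.o. or 2 mg/kg i.v. The vehicle was 5% DMSO, 10% Solutol and 85% saline at pH 7. Blood was taken by cardiac puncture at 0.083–24 h (p.o.) or 0.25–24 h (i.v.), and plasma was measured by LC-MS/MS. Values are mean ± SD, n = 3.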

[4] = test system: PANC-1; experiment: Antiproliferative activity against human PANC1 cells assessed as reduction in cell viability incubated for 72 hrs by MTT assay; assay type: functional, cell-based
Outline: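 PDAC cells grown in DMEM or RPMI1640 with 10% FBS and penicillin/streptomycin at 37 °C, 5% CO2. Plated in triplicate, then treated with a concentration series for 72 h. Viability read by MTT. IC50 calculated from dose-response curves.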

[5] = target: T1, NAD-dependent protein deacylase sirtuin-6 (Homo sapiens, UniProt Q8N6T7); experiment: Activation of N-terminal his-tagged human SIRT6 expressed in Escherichia coli M15 [pREP4] assessed as increase in deacetylation activity incubated for 2 hrs using Ac-RYQK(Myr)-AMC substrate by FDL assay relative to control
T1 sequence (Q8N6T7 whole entry): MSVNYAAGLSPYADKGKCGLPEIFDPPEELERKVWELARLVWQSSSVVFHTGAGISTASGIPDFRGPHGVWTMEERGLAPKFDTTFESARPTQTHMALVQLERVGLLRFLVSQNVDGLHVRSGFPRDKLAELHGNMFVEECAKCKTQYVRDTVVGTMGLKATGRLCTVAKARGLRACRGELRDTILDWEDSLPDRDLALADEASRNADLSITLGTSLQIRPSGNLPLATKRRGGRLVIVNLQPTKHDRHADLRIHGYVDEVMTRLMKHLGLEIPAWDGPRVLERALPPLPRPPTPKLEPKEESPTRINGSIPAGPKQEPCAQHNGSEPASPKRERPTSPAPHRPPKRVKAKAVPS

[6] = target: Histone deacetylase 3 (Homo sapiens, UniProt O15379); experiment: Inhibition of HDAC3 (unknown origin) by FDL assay
Sequence of Histone deacetylase 3 (O15379 whole entry): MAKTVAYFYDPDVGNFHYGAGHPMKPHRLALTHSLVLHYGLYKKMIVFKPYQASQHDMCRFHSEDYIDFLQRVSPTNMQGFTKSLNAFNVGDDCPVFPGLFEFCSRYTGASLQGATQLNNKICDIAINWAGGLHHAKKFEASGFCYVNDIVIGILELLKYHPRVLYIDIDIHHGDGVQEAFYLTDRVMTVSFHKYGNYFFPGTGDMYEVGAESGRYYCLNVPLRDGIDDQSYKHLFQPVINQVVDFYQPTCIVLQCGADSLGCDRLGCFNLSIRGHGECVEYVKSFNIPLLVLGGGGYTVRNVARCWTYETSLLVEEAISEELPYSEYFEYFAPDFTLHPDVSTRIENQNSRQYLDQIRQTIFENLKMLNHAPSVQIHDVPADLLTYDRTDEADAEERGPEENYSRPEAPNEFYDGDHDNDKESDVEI
Outline: (§2)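 Selectivity testing by FDL assay at concentrations up to 200 µM. SIRT1-2 assays run by an outside contract provider. Values reported as IC50.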

[7] = target: T1, NAD-dependent protein deacylase sirtuin-6; experiment: Activation of N-terminal his-tagged human SIRT6 expressed in Escherichia coli M15 [pREP4] assessed as increase in deacetylation activity incubated for 2 hrs using Ac-RYQK(Ac)-AMC substrate by HPLC analysis
[8] = Toxicity in BALB/c nude mouse xenografted with human PANC1 cells assessed as induction of body weight loss at 100 to 150 mg/kg/day, po for 30 days; assay type: organism-based, PANC-1; conditions: in vivo, 720 h
Outline: (§3)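 Female BALB/c nude mice, 6–8 weeks old, received 5×10⁶–1×10⁷ PANC-1 cells subcutaneously in the right flank. Once tumors reached 130–150 mm³, mice were randomized (n = 6) to vehicle or 100 or 150 mg/kg/d given orally for 30 days. Body weight and toxicity were monitored against the vehicle group.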

[9] = Oral bioavailability in Sprague-Dawley rat at 10 mg/kg after 0.083 to 24 hrs by LC-MS/MS analysis; assay type: ADME, organism-based; conditions: in vivo; outline: as §1
[10] = target: Histone deacetylase 9 (Homo sapiens, UniProt Q9UKV0); experiment: Inhibition of HDAC9 (unknown origin) by FDL assay; outline: as §2
Sequence of Histone deacetylase 9 (Q9UKV0 whole entry): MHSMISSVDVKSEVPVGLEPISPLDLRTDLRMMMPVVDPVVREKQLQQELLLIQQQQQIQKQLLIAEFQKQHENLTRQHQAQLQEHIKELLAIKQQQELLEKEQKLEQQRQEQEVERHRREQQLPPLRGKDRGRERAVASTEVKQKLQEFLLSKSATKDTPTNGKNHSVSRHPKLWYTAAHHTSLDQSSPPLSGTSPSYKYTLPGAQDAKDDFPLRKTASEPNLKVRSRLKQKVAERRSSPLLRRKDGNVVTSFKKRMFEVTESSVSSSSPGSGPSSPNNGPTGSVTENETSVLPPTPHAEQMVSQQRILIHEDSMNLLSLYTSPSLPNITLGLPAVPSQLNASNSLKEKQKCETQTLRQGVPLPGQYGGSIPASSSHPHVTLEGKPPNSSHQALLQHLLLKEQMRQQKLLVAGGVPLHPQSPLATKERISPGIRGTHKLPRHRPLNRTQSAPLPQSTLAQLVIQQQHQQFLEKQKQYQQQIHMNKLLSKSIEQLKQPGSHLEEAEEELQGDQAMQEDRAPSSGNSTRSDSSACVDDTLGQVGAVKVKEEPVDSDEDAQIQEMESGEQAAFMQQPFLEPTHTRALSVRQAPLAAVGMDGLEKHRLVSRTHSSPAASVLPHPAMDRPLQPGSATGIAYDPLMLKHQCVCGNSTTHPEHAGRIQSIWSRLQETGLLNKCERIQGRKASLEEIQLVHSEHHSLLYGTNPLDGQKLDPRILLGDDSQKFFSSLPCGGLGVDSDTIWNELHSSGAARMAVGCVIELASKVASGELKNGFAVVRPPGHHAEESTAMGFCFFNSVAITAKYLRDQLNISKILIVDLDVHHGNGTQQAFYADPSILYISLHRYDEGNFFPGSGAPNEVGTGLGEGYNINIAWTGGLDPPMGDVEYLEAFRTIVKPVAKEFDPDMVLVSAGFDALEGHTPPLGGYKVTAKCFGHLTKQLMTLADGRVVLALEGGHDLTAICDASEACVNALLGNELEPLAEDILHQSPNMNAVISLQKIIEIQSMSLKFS

[11] = target: T1, NAD-dependent protein deacylase sirtuin-6; experiment: […] in human BxPC3 cells assessed as reduction in IGF2BP3 expression levels at 25 uM incubated for 72 hrs by Western blot analysis; assay type: cell-based; conditions: BXPC-3
Outline: (§4)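 Cells incubated 72 h with various compound concentrations; whole-cell RIPA lysates with protease inhibitors, BCA-normalised, separated on 12% SDS-PAGE, transferred to PVDF, blocked in 5% milk or BSA. Probed 10 h at 4 °C with antibodies to SIRT6, acetyl-H3K9/K18/K56, total H3, Lin28b, Myc, IGF2BP3, β-actin; HRP secondary, chemiluminescent detection.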

[12] = test system: BXPC-3; experiment: Antiproliferative activity against human BxPC3 cells at 3.3 to 10 uM incubated for 24 hrs by EdU incorporation assay; assay type: functional, cell-based
Outline: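 Cells seeded per well at 8000 (BXPC-3) or 4600 (PANC-1), then treated with a concentration series for 24 h. EdU incorporation detected with an EdU-Apollo kit, with Hoechst counterstain. EdU-positive cells counted by high-content imaging across 10 fields.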

[13] = test system: HepG2; experiment: Antiproliferative activity against human HepG2 cells assessed as reduction in cell viability incubated for 72 hrs by MTT assay; assay type: functional, cell-based
[14] = Toxicity in BALB/c nude mouse xenografted with human PANC1 cells assessed as induction of toxicity symptoms at 100 to 150 mg/kg/day, po for 30 days; assay type: organism-based, PANC-1; conditions: in vivo, 720 h; outline: as §3
[15] = target: T1, NAD-dependent protein deacylase sirtuin-6; experiment: […] in human BxPC3 cells assessed as reduction in H3K9ac levels incubated for 72 hrs by Western blot analysis; assay type: cell-based; conditions: BXPC-3; outline: as §4
[16] = test system: PANC-1; experiment: Antitumor activity against human PANC1 cells xenografted in BALB/c nude mouse assessed as inhibition of tumor growth at 150 mg/kg/day, po for 30 days relative to control; assay type: functional; conditions: PANC-1, po, 720 h, read-out: TGI
Outline: (§5)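 Female BALB/c nude mice, 6-8 weeks old, injected subcutaneously in the right flank with 5×10^6–1×10^7 PANC-1 cells. At 130-150 mm³, mice randomized into 4 groups (n = 6) and dosed orally once daily for 30 days against vehicle. Tumor volume followed over time. Inhibition rate assessed against control.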

[17] = target: T1, NAD-dependent protein deacylase sirtuin-6; experiment: Binding affinity to N-terminal his-tagged human SIRT6 expressed in Escherichia coli M15 [pREP4] by ITC assay
Outline: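 ITC at 25 °C in 20 mM HEPES pH 7.5, 100 mM NaCl, 2 mM DTT. SIRT6 (400 µM) injected into a cell holding activator (80 µM). Kd derived from the binding isotherm.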

[18] = test system: MIA PaCa-2; experiment: Inhibition of cell migration of human MIAPaCa2 cells at 10 umol/L incubated for 24 hrs by inverted microscopy relative to control; assay type: functional; conditions: MIA PaCa-2, 24 h
Outline: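 PDAC cells are grown to a confluent monolayer at 37 °C in 5% CO2. The monolayer is scratched with a 200 μL pipette tip to make a gap of constant width, then washed with PBS. Cells are exposed to a range of compound concentrations. They are imaged by inverted microscope after 24 h. Migrated cells are counted by hand, and inhibition is expressed relative to untreated wells (100%).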

[19] = target: T1, NAD-dependent protein deacylase sirtuin-6; experiment: […] in human BxPC3 cells assessed as reduction in Lin28b expression levels at 25 uM incubated for 72 hrs by Western blot analysis; assay type: cell-based; conditions: BXPC-3; outline: as §4
[20] = test system: SW-620; experiment: Antiproliferative activity against human SW620 cells assessed as reduction in cell viability incubated for 72 hrs by MTT assay; assay type: functional, cell-based
[21] = test system: PANC-1; experiment: Antitumor activity against human PANC1 cells xenografted in BALB/c nude mouse assessed as slowing of tumor growth at 100 to 150 mg/kg/day, po for 30 days; assay type: functional, organism-based; outline: as §5

SMILES: O=C(NC(c1ccccc1)c1ccccc1)c1cc(-c2cc3ccccc3o2)nc2ccccc12
- Activity [1]: Active
- Cmax [2]: 5120 ng/mL
- Tmax [3]: 4.8 min
- Activity [4]: Dose-dependent effect
- IC50 ([4]; PANC-1, 72 h): 4.13 µM
- EC1.5 [5]: 0.49 µM
- EC50 [5]: 5.49 µM
- IC50 [6]: > 200 µM
- Activity [7]: Active
- Activity [8]: Non-Toxic
- bioavailability [9]: 4.24%
- IC50 [10]: > 200 µM
- inhibition [11]: Active
- Activity [12]: Active
- Activity [13]: Active
- Activity [14]: Non-Toxic
- inhibition [15]: Dose-dependent effect
- inhibition in vivo at 150 mg/kg/day [16]: 90.2%
- Kd [17]: 8.85 µM
- inhibition at 10 µM [18]: 57.2%
- inhibition [19]: Active
- Activity [20]: Active
- Activity [21]: Dose-dependent effect
